From ChEMBL document CHEMBL1122936, “Facile synthesis of platelet-activating factor and racemic analogues containing unsaturation in the sn-1-alkyl chain” (1985)

What was measured:
Type in all cases: functional
Homo sapiens [1] = species: Homo sapiens; test: Effective dose for lysozyme release in human PMN was measured
In short: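 Human PMN at 2.6×10^6 cells/mL in Hanks' buffer, 37 °C, 20 min. Cytochalasin B 5 μg/mL for 2–4 min, then racemic analogue challenge 5 min, on ice, spun 200g at 4 °C. Net lysozyme release = % of total minus unstimulated release. ED10 extrapolated for 10% net release from curves averaged over ≥5 dose-response experiments.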

Homo sapiens [2] = species: Homo sapiens; test: Desensitizing action on human PMN degranulation response, in the presence of FMLP (17 nM) at the dose of 9 nM
In short: (§1)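 Human neutrophils (>96% PMN, <5 platelets/100 PMN, no erythrocytes) at 2.6×10^6 cells/mL in Hanks' buffer, 37 °C, 20 min. Preincubated 8 min with desensitizing agent in BSA, or BSA alone. Then cytochalasin B 5 μg/mL for 2–4 min, then challenge 5 min with 200 nM 1-O-hexadecyl PAF or 17 nM FMLP. Read-out is net β-glucuronidase release vs BSA-pretreated cells, 14 experiments, unpaired t-test.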

Oryctolagus cuniculus = species: Oryctolagus cuniculus; test: Effective dose for [14C]5-HT release in prelabeled rabbit platelets was measured; conditions: read-out: ED50 (the source's name)
In short: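 Rabbit platelet-rich plasma labeled with [14C]serotonin 1.0 μCi/mL, 37 °C, 15 min. Washed twice, then 5×10^7 platelets/0.2 mL in citrate-free Tyrode's (pH 7.3) with 1 mM Ca2+, 37 °C, 20 min. Challenged 1 min, stopped with formalin on ice, supernatant label counted as % of total cellular label. ED50 extrapolated for 50% release from curves averaged over ≥5 dose-response experiments.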

Homo sapiens [3] = species: Homo sapiens; test: Desensitizing action on human PMN degranulation response, in the presence of PAF (200 nM) at the dose of 9 nM; in short: as §1
Homo sapiens [4] = species: Homo sapiens; test: Desensitizing action on human PMN degranulation response, in the presence of FMLP (17 nM) at the dose of 8 nM
In short: (§2)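 Human neutrophils (>96% PMN, <5 platelets/100 PMN, no erythrocytes) in Hanks' buffer at 2.6×10^6 cells/mL, 37 °C, 20 min; preincubated 8 min with desensitizing agent (in BSA) or BSA alone, then cytochalasin B 5 μg/mL for 2–4 min, challenged 5 min (200 nM PAF or 17 nM FMLP). Supernatant assayed for net β-glucuronidase release, 14 experiments; unpaired t-test versus BSA.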

Homo sapiens [5] = species: Homo sapiens; test: Desensitizing action on human PMN degranulation response, in the presence of PAF (200 nM) at the dose of 8 nM; in short: as §2
Homo sapiens [6] = species: Homo sapiens; test: Desensitizing action on human PMN degranulation response, in the presence of FMLP (17 nM) at the dose of 60 nM; in short: as §1
Homo sapiens [7] = species: Homo sapiens; test: Desensitizing action on human PMN degranulation response, in the presence of PAF (200 nM) at the dose of 60 nM; in short: as §1
Homo sapiens [8] = species: Homo sapiens; test: Desensitizing action on human PMN degranulation response, in the presence of PAF (200 nM) at the dose of 10 nM; in short: as §1
Homo sapiens [9] = species: Homo sapiens; test: Desensitizing action on human PMN degranulation response, in the presence of FMLP (17 nM) at the dose of 10 nM; in short: as §1
Homo sapiens [10] = species: Homo sapiens; test: Desensitizing action on human PMN degranulation response, in the presence of PAF (200 nM) at the dose of 17 nM; in short: as §1
Homo sapiens [11] = species: Homo sapiens; test: Desensitizing action on human PMN degranulation response, in the presence of FMLP (17 nM) at the dose of 17 nM; in short: as §1

| SMILES | ED10 (Homo sapiens [1]) [nM] | EC50 (Oryctolagus cuniculus) [nM] | Degranulating activity (Homo sapiens [8]) | Degranulating activity (Homo sapiens [9]) | other results |
| --- | --- | --- | --- | --- | --- |
| CCCCC/C=C\C/C=C\CCCCCCCCOCC(COP(=O)([O-])OCC[N+](C)(C)C)OC(C)=O (configuration not stated) | 9 | 0.3 |  |  | Degranulating activity (Homo sapiens [2]): 26.3; Degranulating activity (Homo sapiens [3]): 0.1 |
| CCCCCCCCCCCCCCCCOCC(COP(=O)([O-])OCC[N+](C)(C)C)OC(C)=O (configuration not stated) [PLATELET ACTIVATING FACTOR] | 8 | 0.2 |  |  | Degranulating activity (Homo sapiens [4]): 23.6; Degranulating activity (Homo sapiens [5]): -0.2 |
| CCCCCCCCCCCCCCCCCCOCC(COP(=O)([O-])OCC[N+](C)(C)C)OC(C)=O (configuration not stated) | 60 | 0.8 |  |  | Degranulating activity (Homo sapiens [6]): 22; Degranulating activity (Homo sapiens [7]): -1.2 |
| CCCCCCCC/C=C\CCCCCCCCOCC(COP(=O)([O-])OCC[N+](C)(C)C)OC(C)=O (configuration not stated) | 13 | 0.4 | 0.3 | 28.2 |  |
| CSCC[C@H](NC=O)C(=O)N[C@@H](CC(C)C)C(=O)N[C@@H](Cc1ccccc1)C(=O)O |  |  |  |  | Degranulating activity (Homo sapiens [10]): 11.9; Degranulating activity (Homo sapiens [11]): 6.2 |
| CCCCCC/C=C\CCCCCCCCOCC(COP(=O)([O-])OCC[N+](C)(C)C)OC(C)=O (configuration not stated) | 10 | 0.5 | 1.4 | 29.5 |  |
